Screening results from PubChem.
GPR7 antagonist – GPR7 receptor antagonists, primary screen, cell-based, fluorescence, single concentration. Neuropeptides B/W receptor type 1 (Homo sapiens), P48145. GPR7-expressing cells, fluorescence antagonist assay. inhibition, % at 4.4 µM. 1.1% of 290,000 active; in the data active = inhibition above about 16%, passing the limit was not always enough;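 note: cells stimulated with the agonist NPW; 0% = agonist with vehicle and 100% = vehicle without agonist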
TAAR1 antagonist – human TAAR1 antagonists, primary screen, Fluo-8 calcium fluorescence, CHO RD-HGA16 cells. Trace amine-associated receptor 1 (Homo sapiens), Q96RJ0. antagonist. inhibition, % at 3 µM. 1.5% of 360,000 active;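 active = inhibition above a per-plate cutoff, the mean inhibition of test compounds on that plate plus 3 SD, cut at about 49% in these data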;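 note: 0% = DMSO plus EC80 beta-PEA response and 100% = DMSO alone without agonist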
Target sequence (Q96RJ0 whole entry, looked up): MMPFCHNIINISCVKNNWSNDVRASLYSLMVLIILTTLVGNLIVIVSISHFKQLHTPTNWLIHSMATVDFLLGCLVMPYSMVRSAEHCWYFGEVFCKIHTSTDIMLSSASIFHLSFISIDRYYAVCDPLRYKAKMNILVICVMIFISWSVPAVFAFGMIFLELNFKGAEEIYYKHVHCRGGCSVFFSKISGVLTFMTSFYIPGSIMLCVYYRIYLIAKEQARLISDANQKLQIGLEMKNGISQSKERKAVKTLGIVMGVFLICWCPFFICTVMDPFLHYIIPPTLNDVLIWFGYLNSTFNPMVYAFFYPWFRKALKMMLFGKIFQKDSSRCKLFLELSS
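Test system: CHO RD-HGA16 cells bearing hTAAR1 | Reagent: β-PEA, EC80 | Compound dosing: 3 µM, single point | Schedule: Dye loading 75 min at 37 °C, then 30 min room temperature | Signal: Calcium fluorescence with Fluo-8 | Evaluation: Percent inhibition of PEA-evoked calcium signal, max/basal emission ratio | Control set: DMSO-only wells and EC80 β-PEA-stimulated wells | Repeats: Singlicate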
OX1R antag-1 – antagonists of human orexin 1 receptor (OX1R) | Orexin/Hypocretin receptor type 1 (Homo sapiens), O43613 | OX1R-expressing cells, FRET antagonist read-out | inhibition, % at 6.6 µM | 1.8% of 330,000 active | AID 485270, 2010; in the data active = inhibition mostly above about 38%, no sharp cut-off; inactive = mostly below about 40%;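 note: 0% = agonist challenge alone and 100% = reference antagonist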
Target sequence (O43613 whole entry, looked up): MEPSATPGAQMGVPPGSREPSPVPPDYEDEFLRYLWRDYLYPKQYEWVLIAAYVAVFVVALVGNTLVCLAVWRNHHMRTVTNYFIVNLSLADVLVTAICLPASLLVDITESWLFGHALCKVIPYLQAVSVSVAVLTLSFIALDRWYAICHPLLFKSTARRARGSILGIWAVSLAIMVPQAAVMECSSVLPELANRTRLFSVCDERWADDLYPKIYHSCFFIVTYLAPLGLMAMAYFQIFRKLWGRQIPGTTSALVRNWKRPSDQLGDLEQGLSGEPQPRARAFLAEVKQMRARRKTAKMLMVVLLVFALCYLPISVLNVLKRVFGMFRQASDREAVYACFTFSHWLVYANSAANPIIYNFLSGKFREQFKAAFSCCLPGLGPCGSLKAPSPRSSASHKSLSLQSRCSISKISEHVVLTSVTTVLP
CHO parental Ca – ATP-evoked calcium signal inhibitors, parental CHO, primary screen, counter-screen for OX1R antagonist project, cell-based, fluorescence, Fluo-8 calcium dye; inhibition, % at 5.6 µM; parental CHO-K1, ATP-induced calcium, Fluo-8 fluorescence; 0.63% of 330,000 active; AID 463079, 2010;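 active = inhibition above that plate's mean sample inhibition plus 3 SD, cut at about 26% in these data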;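 note: 0% = ATP-challenged DMSO wells and 100% = DMSO wells without ATP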
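Material – parental CHO cells · Reagent – ATP stimulus · Compound – single nominal dose of 5.6 µM per compound · Detection – Fluo-8 fluorescence · Read-out basis – percent inhibition of calcium signal · Controls – ATP-challenged DMSO wells low, unchallenged DMSO wells high · Repeats – no replicates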
TAAR1 ag – human TAAR1 agonists, primary screen, Fluo-8 calcium fluorescence, CHO RD-HGA16 cells; AID 624467, 2012; Trace amine-associated receptor 1 (Homo sapiens), Q96RJ0; vehicle wells 0%, saturating PEA agonist 100%; activation, % at 3 µM; 0.99% of 360,000 active;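 active = activation above the mean activation of all test compounds in the run plus 3 SD, cut at about 38% in these data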
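Repeats: no replicates (n 1) | Material: CHO-derived RD-HGA16 cells with stable Gα16 and human TAAR1 | Technique: Kinetic Fluo-8 calcium fluorescence | Schedule: 17-24 h seeding, 75 min 37 °C dye, 30 min RT | Evaluation: % activation from peak over basal fluorescence ratio, DMSO-to-PEA scaled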
OX1R antag-2 – OX1R (HCRTR1) antagonists, primary screen, fluorescence, CHO/OX1R cells, Fluo-8 calcium, orexin A | Orexin/Hypocretin receptor type 1 (Homo sapiens), O43613 | Fluo-8 calcium fluorescence | inhibition, % at 5 µM | 0.43% of 330,000 active;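 active = inhibition above its plate's threshold, mean inhibition of all tested compounds on the plate plus 3 SD, cut at about 37% in these data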;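 note: 0% = orexin A challenge wells and 100% = SB-334867-A antagonist wells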
TAAR1 ag conf – human TAAR1 agonists, retest of hits, confirmation, Fluo-8 calcium fluorescence, CHO RD-HGA16 cells; shares compounds with TAAR1 ag; scaled: DMSO 0%, maximal phenethylamine 100%; activation, % at 3 µM; 82% of 2,400 active;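 active = activation above a cutoff set at the run's mean compound activation plus 3 SD, cut at about 39% in these data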
Ga16 nonsel ag – nonselective calcium mobilization agonists, CHO-Ga16 cells, counter-screen for hTAAR1 agonist project, cell-based, fluorescence, CHO-Ga16 parental line; shares compounds with TAAR1 ag; Fluo-8 calcium fluorescence; normalized to maximal ATP response, DMSO zero; activation, % at 3 µM; 50% of 2,400 active; AID 651787, 2012;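 active = activation above the run cutoff, the mean activation over all tested wells plus 3 SD, cut at about 12% in these data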;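 note: 0% = DMSO wells and 100% = maximal ATP response on the peak over basal ratio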
TAAR1 desensitize – TAAR1 desensitization by agonist hits, confirmation, counter-screen for TAAR1 agonist project, cell-based, fluorescence, tachyphylaxis; shares compounds with TAAR1 ag; CHO RD-HGA16 hTAAR1, Fluo-8 calcium, beta-PEA response inhibition; inhibition, % at 3 µM; 46% of 2,400 active;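 active = inhibition above the run cutoff, the mean inhibition of all test compounds plus 3 SD, cut at about 49% in these data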;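 note: beta-PEA stimulus applied at its EC80; loss of beta-PEA calcium signal after compound pretreatment read as receptor desensitization; 0% = DMSO with beta-PEA at EC80 and 100% = DMSO alone without agonist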
Ga16 nonsel ant – inhibition of ATP-evoked calcium response in CHO-Ga16 cells, counter-screen for TAAR1 agonist project, cell-based, fluorescence; shares compounds with TAAR1 ag; 39% of 2,400 active; CHO-Ga16 ATP-induced calcium, Fluo-8 fluorescence; inhibition, % at 3 µM; AID 651952, 2012;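 active = inhibition above the plate's mean compound inhibition plus 3 SD, computed per plate, cut at about 22% in these data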;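 note: 0% = EC80 ATP with DMSO and 100% = DMSO wells without ATP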
* = called active by the depositor. Compounds with a hit are over-represented: about 4.5% of the library has one in this group of screens.

Results for O=C(COC(=O)c1ccc(OC(F)F)cc1)NCC1CCCO1 (stereo not drawn) ?
TAAR1 antagonist: -13; TAAR1 ag: 0

Results for CCC(C)(C(=O)NC1CCCC1)N(Cc1ccco1)C(=O)c1ccccn1 (stereo not drawn) ?
GPR7 antagonist: 17; TAAR1 antagonist: 11; OX1R antag-1: 13; CHO parental Ca: -9; TAAR1 ag: 4; OX1R antag-2: -34

Results for CC(C)(C)OC(=O)NC(CNCc1ccccc1)Cc1ccccc1 (stereo not drawn) ?
TAAR1 antagonist: 18; OX1R antag-1: 8; CHO parental Ca: -42; TAAR1 ag: 12; OX1R antag-2: -40

Results for CC1(C(=O)NNC(=O)c2ccc([N+](=O)[O-])cc2)CC1(Br)Br (stereo not drawn) ?
GPR7 antagonist: -12; TAAR1 antagonist: -12; OX1R antag-1: 30; CHO parental Ca: 3; TAAR1 ag: 0; OX1R antag-2: -15

What do the screens show for `CC1C/C(=C/c2cccn2C)C(=O)/C(=C/c2cccn2C)C1` (stereo not drawn)?
GPR7 antagonist: -2; TAAR1 antagonist: 76*; OX1R antag-1: 0; CHO parental Ca: 83*; TAAR1 ag: 67*; OX1R antag-2: 111*; TAAR1 ag conf: 40*; Ga16 nonsel ag: 45*; TAAR1 desensitize: 51*; Ga16 nonsel ant: 65*

What do the screens show for `O=C(Cc1nnc(NC(=O)Nc2ccc(F)cc2)s1)Nc1ccccc1`?
GPR7 antagonist: 2; TAAR1 antagonist: 20; OX1R antag-1: 7; CHO parental Ca: 9; TAAR1 ag: 54*; OX1R antag-2: 6; TAAR1 ag conf: 65*; Ga16 nonsel ag: 13*; TAAR1 desensitize: 68*; Ga16 nonsel ant: 9

How did COc1ccc(CC(=O)NC(=S)Nc2cccc(CO)c2)cc1 do in these assays?
TAAR1 antagonist: 0; OX1R antag-1: 2; CHO parental Ca: -4; TAAR1 ag: 79*; OX1R antag-2: -13; TAAR1 ag conf: 83*; Ga16 nonsel ag: 55*; TAAR1 desensitize: 29; Ga16 nonsel ant: 16

Results for O=C(N[C@@H](Cc1cccnc1)C(=O)N1CCC[C@H]1C(=O)NCCc1ccccc1Cl)c1ccccc1 ?
TAAR1 antagonist: 77*; TAAR1 ag: 55*; TAAR1 ag conf: 92*; Ga16 nonsel ag: 7; TAAR1 desensitize: 90*; Ga16 nonsel ant: 2

Results for O=C(NCc1ccco1)c1cc(-c2ccc(F)cc2)on1 ?
GPR7 antagonist: -5; TAAR1 antagonist: 34; OX1R antag-1: 8; CHO parental Ca: -9; TAAR1 ag: 49*; OX1R antag-2: -18; TAAR1 ag conf: 2; Ga16 nonsel ag: 2; TAAR1 desensitize: -1; Ga16 nonsel ant: 5

Results for Cc1cc(OCc2nc(N)nc(N)c2-c2ccc(Cl)c(Cl)c2)ccc1[N+](=O)[O-] ?
TAAR1 antagonist: 7; TAAR1 ag: 14

Results for O=C(N/N=C/c1ccc(O)c(O)c1)N/N=C/c1ccc(O)c(O)c1 ?
GPR7 antagonist: 0; TAAR1 antagonist: 27; TAAR1 ag: 98*; TAAR1 ag conf: 83*; Ga16 nonsel ag: -1; TAAR1 desensitize: 73*; Ga16 nonsel ant: 1

What do the screens show for `CN(C)CCNc1nc2sc3c(c2c(=O)n1-c1ccccc1)CCCCC3`?
GPR7 antagonist: -6; TAAR1 antagonist: 0; OX1R antag-1: 11; CHO parental Ca: -36; TAAR1 ag: 5; OX1R antag-2: -38

Results for COC(=O)[C@]12C[C@H](CC(=O)NCCCCc3ccccc3)C(=O)N(CCC3=CCCCC3)C1=C[C@H](COCc1ccccc1)O[C@@H]2C ?
TAAR1 antagonist: -10; TAAR1 ag: 2

Results for O=C(CN1CCCCCC1)Nc1ccccc1C(=O)Nc1ccccc1 ?
TAAR1 antagonist: 7; OX1R antag-1: 15; CHO parental Ca: -7; TAAR1 ag: -1; OX1R antag-2: -13

Results for O=c1[nH]ncc(N/N=C\c2ccc(O)cc2O)c1Cl ?
GPR7 antagonist: -18; TAAR1 antagonist: 30; OX1R antag-1: 15; CHO parental Ca: -8; TAAR1 ag: 73*; OX1R antag-2: -19; TAAR1 ag conf: 80*; Ga16 nonsel ag: 1; TAAR1 desensitize: 67*; Ga16 nonsel ant: 9

What do the screens show for `Cc1c(C(=O)NCc2cccc(Cl)c2)sc(=O)n1Cc1ccc(F)cc1`?
TAAR1 antagonist: 18; TAAR1 ag: 2

Results for Cc1cccc(CN2[C@@H](C)[C@H](c3ccccc3)Oc3cc(Br)ccc3S2(=O)=O)c1 ?
TAAR1 antagonist: -14; TAAR1 ag: 3
